Data as given in ChEMBL document CHEMBL3421533, “The Discovery of Orally Bioavailable Tyrosine Threonine Kinase (TTK) Inhibitors: 3-(4-(heterocyclyl)phenyl)-1H-indazole-5-carboxamides as Anticancer Agents” (J Med Chem, 2015).

Biological target: Aurora kinase B/Inner centromere protein (Homo sapiens, UniProt Q96GD4)
Sequence (Q96GD4 whole entry): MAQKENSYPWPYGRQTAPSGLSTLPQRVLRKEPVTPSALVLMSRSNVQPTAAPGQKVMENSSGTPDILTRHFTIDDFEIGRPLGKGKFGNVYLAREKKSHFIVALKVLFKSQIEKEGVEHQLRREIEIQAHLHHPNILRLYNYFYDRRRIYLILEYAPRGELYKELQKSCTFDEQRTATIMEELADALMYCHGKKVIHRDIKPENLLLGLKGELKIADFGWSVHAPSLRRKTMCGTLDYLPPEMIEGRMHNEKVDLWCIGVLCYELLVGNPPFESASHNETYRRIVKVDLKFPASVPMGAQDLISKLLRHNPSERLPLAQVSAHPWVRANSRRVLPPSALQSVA
Sequence (Q9NQS7 whole entry, further chain): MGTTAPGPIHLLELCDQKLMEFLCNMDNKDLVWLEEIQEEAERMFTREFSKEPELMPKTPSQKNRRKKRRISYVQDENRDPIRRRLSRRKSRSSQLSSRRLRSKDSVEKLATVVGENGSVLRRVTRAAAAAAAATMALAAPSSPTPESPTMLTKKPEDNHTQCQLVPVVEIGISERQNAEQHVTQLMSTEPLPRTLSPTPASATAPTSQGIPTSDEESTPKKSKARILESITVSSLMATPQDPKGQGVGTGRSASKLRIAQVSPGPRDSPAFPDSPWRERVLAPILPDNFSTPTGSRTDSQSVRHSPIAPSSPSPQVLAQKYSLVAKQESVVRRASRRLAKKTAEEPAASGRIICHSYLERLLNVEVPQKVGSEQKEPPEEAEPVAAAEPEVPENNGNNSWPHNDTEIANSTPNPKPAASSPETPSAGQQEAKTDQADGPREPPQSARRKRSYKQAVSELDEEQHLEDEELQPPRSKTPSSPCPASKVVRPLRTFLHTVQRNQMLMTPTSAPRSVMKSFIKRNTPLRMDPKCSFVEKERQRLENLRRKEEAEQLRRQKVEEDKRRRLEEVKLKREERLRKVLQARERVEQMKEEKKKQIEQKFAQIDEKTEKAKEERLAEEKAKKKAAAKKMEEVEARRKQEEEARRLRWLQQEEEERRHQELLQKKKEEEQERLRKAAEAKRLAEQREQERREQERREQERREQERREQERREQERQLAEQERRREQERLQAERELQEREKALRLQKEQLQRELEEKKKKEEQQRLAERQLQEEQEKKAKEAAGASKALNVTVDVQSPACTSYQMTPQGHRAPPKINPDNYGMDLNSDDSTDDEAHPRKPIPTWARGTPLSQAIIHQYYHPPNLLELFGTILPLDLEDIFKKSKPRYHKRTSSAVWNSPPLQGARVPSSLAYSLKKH
Experiment: Inhibition of AURKB/INCENP (unknown origin) preincubated for 15 mins prior to ATP addition by FRET-based homogenous assay
Type: protein-complex assay
Settings: not given
Outline: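 The enzyme was AURKB/INCENP in a FRET-based homogeneous assay run to kit specifications, with ATP at 128 μM. […] Each IC50 came from a single determination, reported with its standard fitting error.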
Compound `O=C(N[C@H](c1ccccn1)C1CCCC1)c1ccc2[nH]nc(-c3ccc(N4C5CCCC4COC5)cc3)c2c1` has an IC50 of 2.8 µM.
For `CC(C)[C@H](NC(=O)c1ccc2[nH]nc(-c3ccc(N4[C@H]5CC[C@H]4CC(O)C5)cc3)c2c1)c1ccccc1Cl` (stereo not given in full), the IC50 was over 6.3 µM.
`O=C(N[C@H](c1ccccc1)C1CC1)c1ccc2[nH]nc(-c3ccc(N4[C@H]5CC[C@H]4CC(O)C5)cc3)c2c1` (stereo not given in full) showed an IC50 of 1.1 µM.
Compound `O=C(N[C@@H](c1ccccn1)C1CCCC1)c1ccc2[nH]nc(-c3ccc(N4[C@H]5CC[C@H]4CC(O)C5)cc3)c2c1` (stereo not given in full) has an IC50 of 1.8 µM.

Biological target: T1, Dual specificity protein kinase TTK (Homo sapiens, UniProt P33981)
T1 sequence (P33981 whole entry): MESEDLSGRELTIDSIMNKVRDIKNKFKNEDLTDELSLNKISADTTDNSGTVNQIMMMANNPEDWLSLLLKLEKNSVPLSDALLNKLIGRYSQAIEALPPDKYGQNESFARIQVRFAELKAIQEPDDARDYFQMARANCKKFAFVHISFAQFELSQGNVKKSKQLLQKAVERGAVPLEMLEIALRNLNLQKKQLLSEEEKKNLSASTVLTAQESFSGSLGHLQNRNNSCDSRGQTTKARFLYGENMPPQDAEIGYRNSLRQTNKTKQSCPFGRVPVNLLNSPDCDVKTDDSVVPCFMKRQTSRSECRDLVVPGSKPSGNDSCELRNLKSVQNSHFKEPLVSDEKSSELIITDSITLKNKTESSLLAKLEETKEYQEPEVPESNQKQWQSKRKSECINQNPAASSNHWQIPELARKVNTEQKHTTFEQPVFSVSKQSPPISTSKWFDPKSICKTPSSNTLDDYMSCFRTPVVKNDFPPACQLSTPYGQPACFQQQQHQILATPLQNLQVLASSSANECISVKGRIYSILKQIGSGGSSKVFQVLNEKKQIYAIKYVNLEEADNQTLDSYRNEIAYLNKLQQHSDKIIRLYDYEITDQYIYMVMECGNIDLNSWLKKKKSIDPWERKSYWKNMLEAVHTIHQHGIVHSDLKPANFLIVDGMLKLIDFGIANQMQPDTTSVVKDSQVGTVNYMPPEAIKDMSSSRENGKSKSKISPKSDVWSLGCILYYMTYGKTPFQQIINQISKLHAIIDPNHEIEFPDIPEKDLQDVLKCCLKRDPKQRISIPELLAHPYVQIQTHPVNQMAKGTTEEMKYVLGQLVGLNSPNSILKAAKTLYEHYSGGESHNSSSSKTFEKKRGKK
Experiment: Inhibition of amino terminal GST-fused full length human TTK using His6-SUMO-TTK-N as substrate preincubated for 15 mins prior to ATP addition by indirect ELISA detection system
Settings: not given
In the case of `O=C(N[C@H](c1ccccn1)C1CCCC1)c1ccc2[nH]nc(-c3ccc(N4C5CCCC4COC5)cc3)c2c1`, the IC50 is reported as 0.0083 µM.
In the case of `CC(C)[C@H](NC(=O)c1ccc2[nH]nc(-c3ccc(N4[C@H]5CC[C@H]4CC(O)C5)cc3)c2c1)c1ccccc1Cl` (stereo not given in full), the IC50 is reported as 0.006 µM.
In the case of `O=C(N[C@H](c1ccccc1)C1CC1)c1ccc2[nH]nc(-c3ccc(N4[C@H]5CC[C@H]4CC(O)C5)cc3)c2c1` (stereo not given in full), the IC50 is reported as 0.0028 µM.
`O=C(N[C@@H](c1ccccn1)C1CCCC1)c1ccc2[nH]nc(-c3ccc(N4[C@H]5CC[C@H]4CC(O)C5)cc3)c2c1` (stereo not given in full) showed an IC50 of 0.0041 µM.

System: not listed separately
Experiment: AUCinfinity in athymic CD1 nude mouse at 10 mg/kg, po by LC-MS/MS analysis
Type: ADME, organism-based, Plasma
Parameters: time infinity, dose 10 mg/kg, route oral
Settings: athymic CD1 nude, plasma
For `CC(C)[C@H](NC(=O)c1ccc2[nH]nc(-c3ccc(N4[C@H]5CC[C@H]4CC(O)C5)cc3)c2c1)c1ccccc1Cl` (stereo not given in full), the AUC(0-inf) was 620 ng·h/mL.
In the case of `O=C(N[C@H](c1ccccc1)C1CC1)c1ccc2[nH]nc(-c3ccc(N4[C@H]5CC[C@H]4CC(O)C5)cc3)c2c1` (stereo not given in full), the AUC(0-inf) is reported as 670 ng·h/mL.

Biological target: Cytochrome P450 3A4 (Homo sapiens, UniProt P08684)
Sequence (P08684 whole entry): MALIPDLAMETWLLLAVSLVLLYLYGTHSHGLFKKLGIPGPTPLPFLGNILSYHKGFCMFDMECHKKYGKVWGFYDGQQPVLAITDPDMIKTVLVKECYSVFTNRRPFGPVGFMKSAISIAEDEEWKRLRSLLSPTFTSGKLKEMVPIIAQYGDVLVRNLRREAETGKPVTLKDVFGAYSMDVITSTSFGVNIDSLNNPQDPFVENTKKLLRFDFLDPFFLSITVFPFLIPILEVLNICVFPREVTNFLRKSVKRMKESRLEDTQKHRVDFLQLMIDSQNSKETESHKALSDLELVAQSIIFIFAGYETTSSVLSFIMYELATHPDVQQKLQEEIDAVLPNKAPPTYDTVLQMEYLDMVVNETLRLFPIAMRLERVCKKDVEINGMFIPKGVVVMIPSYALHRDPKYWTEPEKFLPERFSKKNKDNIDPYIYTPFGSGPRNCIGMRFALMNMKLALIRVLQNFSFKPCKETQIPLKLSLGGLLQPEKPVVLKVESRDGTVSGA
Experiment: Inhibition of human CYP3A4 using BFC as substrate preincubated for 10 mins followed by enzyme/substrate addition measured after 30 mins by fluorescence assay
Type: ADME
Settings: not given
Compound `O=C(N[C@@H](c1ccccn1)C1CCCC1)c1ccc2[nH]nc(-c3ccc(N4[C@H]5CC[C@H]4CC(O)C5)cc3)c2c1` (stereo not given in full) has an IC50 of 0.23 µM.

System: MDA-MB-468
Experiment: Cytotoxicity against human MDA-MB-468 cells after 5 days by sulforhodamine B assay
Type: functional
Settings: Homo sapiens, MDA-MB-468, 120 h
Outline: (§1)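 Cancer lines were seeded at 800–6000 cells per well according to growth rate, 24 h before compound overlay. After culture, cells were fixed in situ and stained with sulforhodamine B. GI50 values were derived by curve fitting.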
Compound `O=C(N[C@H](c1ccccn1)C1CCCC1)c1ccc2[nH]nc(-c3ccc(N4C5CCCC4COC5)cc3)c2c1` has a GI50 of 0.18 µM.
`CC(C)[C@H](NC(=O)c1ccc2[nH]nc(-c3ccc(N4[C@H]5CC[C@H]4CC(O)C5)cc3)c2c1)c1ccccc1Cl` (stereo not given in full) gave a GI50 of 0.021 µM.
Work on `O=C(N[C@H](c1ccccc1)C1CC1)c1ccc2[nH]nc(-c3ccc(N4[C@H]5CC[C@H]4CC(O)C5)cc3)c2c1` (stereo not given in full) yielded a GI50 of 0.07 µM.
`O=C(N[C@@H](c1ccccn1)C1CCCC1)c1ccc2[nH]nc(-c3ccc(N4[C@H]5CC[C@H]4CC(O)C5)cc3)c2c1` (stereo not given in full) gave a GI50 of 0.03 µM.

System: not listed separately
Experiment: Cytotoxicity against human HCT116 cells after 5 days by sulforhodamine B assay
Type: functional, HCT-116
Settings: Homo sapiens, HCT-116, 120 h
Outline: as §1
With `O=C(N[C@H](c1ccccn1)C1CCCC1)c1ccc2[nH]nc(-c3ccc(N4C5CCCC4COC5)cc3)c2c1` the GI50 was 0.025 µM.
With `CC(C)[C@H](NC(=O)c1ccc2[nH]nc(-c3ccc(N4[C@H]5CC[C@H]4CC(O)C5)cc3)c2c1)c1ccccc1Cl` (stereo not given in full) the GI50 was 0.009 µM.
In the case of `O=C(N[C@H](c1ccccc1)C1CC1)c1ccc2[nH]nc(-c3ccc(N4[C@H]5CC[C@H]4CC(O)C5)cc3)c2c1` (stereo not given in full), the GI50 is reported as 0.022 µM.
`O=C(N[C@@H](c1ccccn1)C1CCCC1)c1ccc2[nH]nc(-c3ccc(N4[C@H]5CC[C@H]4CC(O)C5)cc3)c2c1` (stereo not given in full) gave a GI50 of 0.015 µM.

System: not listed separately
Experiment: Half life in rat liver microsomes at 1 uM by LC-MS analysis
Type: ADME
Settings: liver microsomes
Compound `CC(C)[C@H](NC(=O)c1ccc2[nH]nc(-c3ccc(N4[C@H]5CC[C@H]4CC(O)C5)cc3)c2c1)c1ccccc1Cl` (stereo not given in full) has a half-life at 1 µM of over 60 min.
With `O=C(N[C@H](c1ccccc1)C1CC1)c1ccc2[nH]nc(-c3ccc(N4[C@H]5CC[C@H]4CC(O)C5)cc3)c2c1` (stereo not given in full) the half-life at 1 µM was 35 min.
Work on `O=C(N[C@@H](c1ccccn1)C1CCCC1)c1ccc2[nH]nc(-c3ccc(N4[C@H]5CC[C@H]4CC(O)C5)cc3)c2c1` (stereo not given in full) yielded a half-life at 1 µM of 22 min.

System: not listed separately
Experiment: Cmax in athymic CD1 nude mouse at 10 mg/kg, po by LC-MS/MS analysis
Type: ADME, organism-based
Parameters: dose 10 mg/kg, route oral
Settings: athymic CD1 nude, in vivo
With `CC(C)[C@H](NC(=O)c1ccc2[nH]nc(-c3ccc(N4[C@H]5CC[C@H]4CC(O)C5)cc3)c2c1)c1ccccc1Cl` (stereo not given in full) the Cmax was 330 ng/mL.
`O=C(N[C@H](c1ccccc1)C1CC1)c1ccc2[nH]nc(-c3ccc(N4[C@H]5CC[C@H]4CC(O)C5)cc3)c2c1` (stereo not given in full) showed a Cmax of 480 ng/mL.

System: not listed separately
Experiment: Cytotoxicity against human OVCAR3 cells after 5 days by sulforhodamine B assay
Type: functional, OVCAR-3
Settings: Homo sapiens, OVCAR-3, 120 h
For `O=C(N[C@H](c1ccccn1)C1CCCC1)c1ccc2[nH]nc(-c3ccc(N4C5CCCC4COC5)cc3)c2c1`, the GI50 was 0.2 µM.
With `CC(C)[C@H](NC(=O)c1ccc2[nH]nc(-c3ccc(N4[C@H]5CC[C@H]4CC(O)C5)cc3)c2c1)c1ccccc1Cl` (stereo not given in full) the GI50 was 0.007 µM.
For `O=C(N[C@H](c1ccccc1)C1CC1)c1ccc2[nH]nc(-c3ccc(N4[C@H]5CC[C@H]4CC(O)C5)cc3)c2c1` (stereo not given in full), the GI50 was 0.12 µM.
In the case of `O=C(N[C@@H](c1ccccn1)C1CCCC1)c1ccc2[nH]nc(-c3ccc(N4[C@H]5CC[C@H]4CC(O)C5)cc3)c2c1` (stereo not given in full), the GI50 is reported as 0.09 µM.

Organism: Homo sapiens
Experiment: Selectivity ratio of IC50 for AURKB/INCENP (unknown origin) to IC50 for amino terminal GST-fused full length human TTK
Settings: not given
Work on `CC(C)[C@H](NC(=O)c1ccc2[nH]nc(-c3ccc(N4[C@H]5CC[C@H]4CC(O)C5)cc3)c2c1)c1ccccc1Cl` (stereo not given in full) yielded a Ratio IC50 of over 100.
Work on `O=C(N[C@H](c1ccccc1)C1CC1)c1ccc2[nH]nc(-c3ccc(N4[C@H]5CC[C@H]4CC(O)C5)cc3)c2c1` (stereo not given in full) yielded a Ratio IC50 of over 100.
In the case of `O=C(N[C@@H](c1ccccn1)C1CCCC1)c1ccc2[nH]nc(-c3ccc(N4[C@H]5CC[C@H]4CC(O)C5)cc3)c2c1` (stereo not given in full), the Ratio IC50 is reported as over 100.

System: not listed separately
Experiment: Half life in mouse liver microsomes at 1 uM by LC-MS analysis
Type: ADME
Settings: liver microsomes
Work on `O=C(N[C@H](c1ccccn1)C1CCCC1)c1ccc2[nH]nc(-c3ccc(N4C5CCCC4COC5)cc3)c2c1` yielded a half-life at 1 µM of 50 min.
Work on `CC(C)[C@H](NC(=O)c1ccc2[nH]nc(-c3ccc(N4[C@H]5CC[C@H]4CC(O)C5)cc3)c2c1)c1ccccc1Cl` (stereo not given in full) yielded a half-life at 1 µM of 34 min.
`O=C(N[C@H](c1ccccc1)C1CC1)c1ccc2[nH]nc(-c3ccc(N4[C@H]5CC[C@H]4CC(O)C5)cc3)c2c1` (stereo not given in full) gave a half-life at 1 µM of 47 min.
Compound `O=C(N[C@@H](c1ccccn1)C1CCCC1)c1ccc2[nH]nc(-c3ccc(N4[C@H]5CC[C@H]4CC(O)C5)cc3)c2c1` (stereo not given in full) has a half-life at 1 µM of over 60 min.
